# Where a SMILES comes first, the peptide text is derived from it. [ ]: non-standard residue; d: D form. The star is where a group is joined. Hydrocinnamoyl = O=C(CCc1ccccc1)*; Ac5c = NC1(C(=O)O)CCCC1; Deg = CCC(N)(CC)C(=O)O
# Experiments:
# [1] = target: T1, porcine erythrocyte μ-calpain (Sus scrofa, UniProt P35750); test: Calpain inhibition assay; format: biochemical
# T1 sequence (P35750 1-714): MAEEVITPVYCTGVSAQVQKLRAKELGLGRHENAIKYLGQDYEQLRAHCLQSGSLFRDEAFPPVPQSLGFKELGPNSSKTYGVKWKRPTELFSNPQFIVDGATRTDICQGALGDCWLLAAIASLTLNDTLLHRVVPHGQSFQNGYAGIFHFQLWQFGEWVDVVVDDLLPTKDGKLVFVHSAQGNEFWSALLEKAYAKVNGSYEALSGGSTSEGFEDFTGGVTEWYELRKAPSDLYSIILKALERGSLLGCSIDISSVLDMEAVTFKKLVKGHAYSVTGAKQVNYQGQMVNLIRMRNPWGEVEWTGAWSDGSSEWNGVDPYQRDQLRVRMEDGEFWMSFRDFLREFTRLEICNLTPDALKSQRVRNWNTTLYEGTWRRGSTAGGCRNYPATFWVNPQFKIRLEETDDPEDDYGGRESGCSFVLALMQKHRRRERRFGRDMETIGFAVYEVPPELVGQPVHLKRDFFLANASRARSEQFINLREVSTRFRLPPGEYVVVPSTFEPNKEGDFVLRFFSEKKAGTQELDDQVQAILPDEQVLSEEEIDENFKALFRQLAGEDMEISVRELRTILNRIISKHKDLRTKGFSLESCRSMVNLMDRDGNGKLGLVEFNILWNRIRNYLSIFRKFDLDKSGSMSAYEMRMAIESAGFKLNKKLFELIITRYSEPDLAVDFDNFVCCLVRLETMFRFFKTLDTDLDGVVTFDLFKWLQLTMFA
# T1 sequence (P04574 1-266 partner): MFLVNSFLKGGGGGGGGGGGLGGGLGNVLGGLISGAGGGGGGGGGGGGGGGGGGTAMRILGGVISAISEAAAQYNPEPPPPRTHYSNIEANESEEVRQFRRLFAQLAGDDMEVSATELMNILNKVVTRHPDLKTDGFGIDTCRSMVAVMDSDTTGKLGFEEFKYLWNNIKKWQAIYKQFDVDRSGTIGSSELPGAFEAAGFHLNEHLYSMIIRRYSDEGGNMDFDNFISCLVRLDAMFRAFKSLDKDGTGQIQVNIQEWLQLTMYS
# human liver cathepsin B = human liver cathepsin B (Homo sapiens, UniProt P07858); test: Cathepsin B inhibition assay; format: biochemical
# Procedure, shortened: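 Human liver cathepsin B (1 nM) in 50 mM NaOAc pH 6.0 with 1 mM EDTA and 0.5 mM DTT. Z-Arg-Arg-AMC at 50 µM or 250 µM, plus varying inhibitor concentrations in DMSO (2% total). Ki is the mean of triplicates from Dixon plots (r ≥ 0.95). Selectivity ratio is […].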
selectivity for μ-calpain compared to cathepsin B [1],potency for μ-calpain inhibition relative to compound 2 ([1]; 3 compared to 2),cathepsin B inhibition relative to compound 3 (human liver cathepsin B; 2 compared to 3) [fold],selectivity for cathepsin B compared to μ-calpain (human liver cathepsin B; as stated in abstract) [fold],SMILES
over 35 fold,over 20 fold,,,"CCC(CC)(NC(=O)CCc1ccccc1)C(=O)N[C@H](C=O)Cc1ccccc1 [Compound 3, N-(1-Benzyl-2-oxo-ethyl)-2-ethyl-2-(3-phenyl-propionylamino)-butyramide] (Hydrocinnamoyl-[Deg]-Phe-aldehyde)"
,,3,3,"O=C[C@H](Cc1ccccc1)NC(=O)C1(NC(=O)CCc2ccccc2)CCCC1 [Compound 2, 1-(3-Phenyl-propionylamino)-cyclopentane carboxylic acid (1-benzyl-2-oxo-ethyl)-amide] (Hydrocinnamoyl-[Ac5c]-Phe-aldehyde)"

# Source: PMC2575414 (Bioorganic & medicinal chemistry letters, 2008)
